Measured values reported in ChEMBL document CHEMBL1795294, “Modulation of the activity of histone acetyltransferases by long chain alkylidenemalonates (LoCAMs)” (Bioorg Med Chem, 2011).
The source made the active and inactive calls. The rule behind the calls is not given here.

Assays:
[1] = tested on: U-937; assay: Induction of apoptosis in human U937 cells at 25 uM after 30 hrs using annexin V/propidium iodide double-staining by FACS analysis; assay type: functional, cell-based
How it was run: (§1)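 U937 cells at 200,000 cells/mL, 37 °C, 5% CO2, exposed 30 h at 50 or 25 µM. Dose–response runs used 5–200 µM, with IC50 taken as the concentration giving 50% apoptosis. Annexin V/propidium iodide double staining, apoptotic subpopulations counted by FACS. Three independent experiments, mean ± SD.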

[2] = tested on: U-937; assay: Cell cycle arrest in human U937 cells assessed as accumulation at S phase at 25 uM after 30 hrs using propidium iodide staining by flow cytometry; assay type: functional, cell-based
How it was run: (§2)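 U937 cells kept at 200,000 cells/mL, 37 °C, 5% CO2, treated 30 h at 50 or 25 µM. Phase distribution by flow cytometry. Three independent experiments, mean ± SD.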

[3] = biological target: Histone acetyltransferase KAT2B (Homo sapiens) (UniProt Q92831); assay: Increase of human recombinant KAT2B acetylation activity using histone H4 peptide as substrate at 50 uM after 2 hrs
How it was run: (§3)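 Human PCAF (200 ng) in KAT buffer with 10 µg histone H4 peptide (aa 2–24), 20 µM acetyl-CoA with 0.5 µCi/mL [3H]-acetyl-CoA, and compound at 50 µM final, 2 h at 37 °C. Spotted on P81 paper in triplicate, washed with TCA then acetone, scintillation counted. Activity given as % of untreated control (100%).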

[4] = tested on: MCF7; assay: Inhibition of histone acetyltransferase in human MCF7 cells assessed as increase of alpha-tubulin acetylation level after 15 mins by Western blotting; assay type: cell-based
[5] = tested on: U-937; assay: Induction of granulocytic differentiation in human U937 after […] using propidium iodide staining by FACS analysis; assay type: functional, cell-based
[6] = biological target: CREB-binding protein (Homo sapiens) (UniProt Q92793); assay: Inhibition of human recombinant KAT3A expressed in Escherichia coli BL21 using histone H4 peptide as substrate at 50 uM after 2 hrs relative to control
How it was run: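 Recombinant CBP fragment (aa 1098–1877) from E. coli BL21, affinity purified. Spotted on P81 paper in triplicate, washed with TCA/acetone, scintillation DPM compared with negative control, expressed as %.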

[7] = biological target: Histone acetyltransferase p300 (Homo sapiens) (UniProt Q09472); assay: Binding affinity to His6-tagged immobilized human KAT3B catalytic domain expressed in Sf9 cells by surface plasmon resonance assay
[8] = tested on: U-937; assay: Inhibition of histone acetyltransferase in human U937 cells assessed as increase of acetylation of histone H3 at K18 at 50 uM after 24 hrs by Western blotting; assay type: cell-based
How it was run: (§4)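 U937 cells treated 24 h at 50 µM. Acid-extracted histones (Triton buffer lysis, then 0.2 M HCl overnight at 4 °C) immunoblotted with site-specific antibodies (H3K9/K14/K18/K56ac, H4K5/K8/K16ac, pan-acetyl H4; 1:1000). Loading checked by Ponceau Red staining, or by histone H1 for pan-acetyl H4.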

[9] = tested on: U-937; assay: Inhibition of histone acetyltransferase in human U937 cells assessed as increase of histone H3 acetylation level at 50 uM after 15 mins by Western blotting; assay type: cell-based
How it was run: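 U937 cells treated at 50 µM. Histones prepared by Triton extraction buffer lysis, then overnight 0.2 M HCl extraction at 4 °C, Bradford quantitation. Immunoblot with pan-acetyl-H3 antibody (1:1000), Ponceau Red staining as loading check.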

[10] = biological target: Histone deacetylase (Homo sapiens) (UniProt Q13547+O15379+Q9UBN7+Q92769+Q9UQL6+Q8WUI4+Q9BY41+Q96DB2+P56524+Q9UKV0+Q969S8); assay: Inhibition of HDAC in human U937 cells at 50 uM after 15 mins by Western blotting; assay type: cell-based; conditions: U-937
[11] = tested on: MCF7; assay: Inhibition of histone acetyltransferase in human MCF7 cells assessed as increase of alpha-tubulin acetylation level at 15 and 30 uM after 15 mins by Western blotting
[12] = tested on: U-937; assay: Inhibition of histone acetyltransferase in human U937 cells assessed as increase of acetylation of histone H3 at K9 at 50 uM after 24 hrs by Western blotting; assay type: cell-based; how it was run: as §4
[13] = tested on: U-937; assay: Inhibition of histone acetyltransferase in human U937 cells assessed as increase of acetylation of histone H4 at K16 at 50 uM after 24 hrs by Western blotting; assay type: cell-based; how it was run: as §4
[14] = biological target: Histone acetyltransferase p300 (Homo sapiens) (UniProt Q09472); assay: Binding affinity to immobilized His6-tagged human full-length KAT3B expressed in Sf9 cells by surface plasmon resonance assay
[15] = tested on: U-937; assay: Inhibition of histone acetyltransferase in human U937 cells assessed as increase of acetylation of histone H3 at K14 at 50 uM after 24 hrs by Western blotting; assay type: cell-based; how it was run: as §4
[16] = tested on: U-937; assay: Inhibition of histone acetyltransferase in human U937 cells assessed as increase of acetylation of histone H4 at K5 at 50 uM after 24 hrs by Western blotting; assay type: cell-based; how it was run: as §4
[17] = tested on: U-937; assay: Inhibition of histone acetyltransferase in human U937 cells assessed as increase of acetylation of histone H3 at K56 at 50 uM after 24 hrs by Western blotting; assay type: cell-based; how it was run: as §4
[18] = tested on: U-937; assay: Cell cycle arrest in human U937 cells assessed as accumulation at S phase at 50 uM after 30 hrs using propidium iodide staining by flow cytometry; assay type: functional, cell-based; how it was run: as §2
[19] = tested on: U-937; assay: Induction of apoptosis in human U937 cells after 30 hrs using annexin V/propidium iodide double-staining by FACS analysis; assay type: functional, cell-based; conditions: U-937, 30 h; how it was run: as §1
[20] = tested on: U-937; assay: Inhibition of histone acetyltransferase in human U937 cells assessed as inhibition of acetylation of histone H4 at K8 at 50 uM after 24 hrs by Western blotting; assay type: cell-based; how it was run: as §4
[21] = tested on: U-937; assay: Inhibition of histone acetyltransferase in human U937 cells assessed as increase of pan-acetylated histone H4 level at 50 uM after 24 hrs by Western blotting; assay type: cell-based; how it was run: as §4
[22] = biological target: Albumin (Bos taurus, UniProt P02769); assay: Binding affinity to bovine serum albumin by surface plasmon resonance assay; conditions: cattle
[23] = tested on: U-937; assay: Inhibition of histone acetyltransferase in human U937 cells assessed as increase of acetylation of histone H4 at K8 at 50 uM after 24 hrs by Western blotting; assay type: cell-based; how it was run: as §4
[24] = tested on: U-937; assay: Induction of apoptosis in human U937 cells at 50 uM after 30 hrs using annexin V/propidium iodide double-staining by FACS analysis; assay type: functional; how it was run: as §1
[25] = biological target: Histone acetyltransferase KAT2B (Homo sapiens) (UniProt Q92831); assay: Inhibition of human recombinant KAT2B using histone H4 peptide as substrate at 50 uM after 2 hrs; how it was run: as §3
[26] = tested on: MCF7; assay: Inhibition of histone acetyltransferase in human MCF7 cells assessed as increase of alpha-tubulin acetylation level at 15 uM after 15 mins by Western blotting; assay type: cell-based
How it was run: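 MCF-7 cells grown in D-MEM at 200,000 cells/mL, 37 °C, 5% CO2, treated at 15 and 30 µM. Lysis in 50 mM Tris–HCl pH 7.4, 150 mM NaCl, 1% NP40, NaF, PMSF and protease inhibitors, 15 min at 4 °C. Bradford quantitation. Western blot with anti-acetyl-α-tubulin (1:1000), ERK1 as loading control.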

Histone acetyltransferase KAT2B (Homo sapiens), sequence (Q92831 whole entry, looked up, the tested form may be a part): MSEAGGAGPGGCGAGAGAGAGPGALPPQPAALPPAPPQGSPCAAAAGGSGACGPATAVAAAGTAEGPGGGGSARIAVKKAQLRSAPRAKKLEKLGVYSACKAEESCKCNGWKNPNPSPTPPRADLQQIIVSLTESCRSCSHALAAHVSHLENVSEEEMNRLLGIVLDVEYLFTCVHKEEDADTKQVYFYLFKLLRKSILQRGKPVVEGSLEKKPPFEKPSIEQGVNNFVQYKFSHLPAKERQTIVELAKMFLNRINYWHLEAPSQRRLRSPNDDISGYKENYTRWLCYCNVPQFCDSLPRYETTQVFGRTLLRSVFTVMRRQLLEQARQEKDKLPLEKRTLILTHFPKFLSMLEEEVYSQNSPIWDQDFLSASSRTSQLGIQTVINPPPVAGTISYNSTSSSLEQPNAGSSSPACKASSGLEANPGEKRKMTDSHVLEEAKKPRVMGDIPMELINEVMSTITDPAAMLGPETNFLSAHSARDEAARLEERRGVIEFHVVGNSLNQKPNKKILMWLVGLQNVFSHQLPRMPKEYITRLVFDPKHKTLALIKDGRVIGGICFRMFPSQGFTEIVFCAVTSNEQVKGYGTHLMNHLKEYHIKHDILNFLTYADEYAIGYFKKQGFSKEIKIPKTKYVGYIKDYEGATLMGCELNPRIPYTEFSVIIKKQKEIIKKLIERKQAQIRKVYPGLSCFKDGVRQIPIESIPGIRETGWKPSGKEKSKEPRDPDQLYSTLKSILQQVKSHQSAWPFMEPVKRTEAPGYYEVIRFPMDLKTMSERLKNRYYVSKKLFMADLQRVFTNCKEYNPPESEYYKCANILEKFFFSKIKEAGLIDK
CREB-binding protein (Homo sapiens), sequence (Q92793 2-2442 limits assumed): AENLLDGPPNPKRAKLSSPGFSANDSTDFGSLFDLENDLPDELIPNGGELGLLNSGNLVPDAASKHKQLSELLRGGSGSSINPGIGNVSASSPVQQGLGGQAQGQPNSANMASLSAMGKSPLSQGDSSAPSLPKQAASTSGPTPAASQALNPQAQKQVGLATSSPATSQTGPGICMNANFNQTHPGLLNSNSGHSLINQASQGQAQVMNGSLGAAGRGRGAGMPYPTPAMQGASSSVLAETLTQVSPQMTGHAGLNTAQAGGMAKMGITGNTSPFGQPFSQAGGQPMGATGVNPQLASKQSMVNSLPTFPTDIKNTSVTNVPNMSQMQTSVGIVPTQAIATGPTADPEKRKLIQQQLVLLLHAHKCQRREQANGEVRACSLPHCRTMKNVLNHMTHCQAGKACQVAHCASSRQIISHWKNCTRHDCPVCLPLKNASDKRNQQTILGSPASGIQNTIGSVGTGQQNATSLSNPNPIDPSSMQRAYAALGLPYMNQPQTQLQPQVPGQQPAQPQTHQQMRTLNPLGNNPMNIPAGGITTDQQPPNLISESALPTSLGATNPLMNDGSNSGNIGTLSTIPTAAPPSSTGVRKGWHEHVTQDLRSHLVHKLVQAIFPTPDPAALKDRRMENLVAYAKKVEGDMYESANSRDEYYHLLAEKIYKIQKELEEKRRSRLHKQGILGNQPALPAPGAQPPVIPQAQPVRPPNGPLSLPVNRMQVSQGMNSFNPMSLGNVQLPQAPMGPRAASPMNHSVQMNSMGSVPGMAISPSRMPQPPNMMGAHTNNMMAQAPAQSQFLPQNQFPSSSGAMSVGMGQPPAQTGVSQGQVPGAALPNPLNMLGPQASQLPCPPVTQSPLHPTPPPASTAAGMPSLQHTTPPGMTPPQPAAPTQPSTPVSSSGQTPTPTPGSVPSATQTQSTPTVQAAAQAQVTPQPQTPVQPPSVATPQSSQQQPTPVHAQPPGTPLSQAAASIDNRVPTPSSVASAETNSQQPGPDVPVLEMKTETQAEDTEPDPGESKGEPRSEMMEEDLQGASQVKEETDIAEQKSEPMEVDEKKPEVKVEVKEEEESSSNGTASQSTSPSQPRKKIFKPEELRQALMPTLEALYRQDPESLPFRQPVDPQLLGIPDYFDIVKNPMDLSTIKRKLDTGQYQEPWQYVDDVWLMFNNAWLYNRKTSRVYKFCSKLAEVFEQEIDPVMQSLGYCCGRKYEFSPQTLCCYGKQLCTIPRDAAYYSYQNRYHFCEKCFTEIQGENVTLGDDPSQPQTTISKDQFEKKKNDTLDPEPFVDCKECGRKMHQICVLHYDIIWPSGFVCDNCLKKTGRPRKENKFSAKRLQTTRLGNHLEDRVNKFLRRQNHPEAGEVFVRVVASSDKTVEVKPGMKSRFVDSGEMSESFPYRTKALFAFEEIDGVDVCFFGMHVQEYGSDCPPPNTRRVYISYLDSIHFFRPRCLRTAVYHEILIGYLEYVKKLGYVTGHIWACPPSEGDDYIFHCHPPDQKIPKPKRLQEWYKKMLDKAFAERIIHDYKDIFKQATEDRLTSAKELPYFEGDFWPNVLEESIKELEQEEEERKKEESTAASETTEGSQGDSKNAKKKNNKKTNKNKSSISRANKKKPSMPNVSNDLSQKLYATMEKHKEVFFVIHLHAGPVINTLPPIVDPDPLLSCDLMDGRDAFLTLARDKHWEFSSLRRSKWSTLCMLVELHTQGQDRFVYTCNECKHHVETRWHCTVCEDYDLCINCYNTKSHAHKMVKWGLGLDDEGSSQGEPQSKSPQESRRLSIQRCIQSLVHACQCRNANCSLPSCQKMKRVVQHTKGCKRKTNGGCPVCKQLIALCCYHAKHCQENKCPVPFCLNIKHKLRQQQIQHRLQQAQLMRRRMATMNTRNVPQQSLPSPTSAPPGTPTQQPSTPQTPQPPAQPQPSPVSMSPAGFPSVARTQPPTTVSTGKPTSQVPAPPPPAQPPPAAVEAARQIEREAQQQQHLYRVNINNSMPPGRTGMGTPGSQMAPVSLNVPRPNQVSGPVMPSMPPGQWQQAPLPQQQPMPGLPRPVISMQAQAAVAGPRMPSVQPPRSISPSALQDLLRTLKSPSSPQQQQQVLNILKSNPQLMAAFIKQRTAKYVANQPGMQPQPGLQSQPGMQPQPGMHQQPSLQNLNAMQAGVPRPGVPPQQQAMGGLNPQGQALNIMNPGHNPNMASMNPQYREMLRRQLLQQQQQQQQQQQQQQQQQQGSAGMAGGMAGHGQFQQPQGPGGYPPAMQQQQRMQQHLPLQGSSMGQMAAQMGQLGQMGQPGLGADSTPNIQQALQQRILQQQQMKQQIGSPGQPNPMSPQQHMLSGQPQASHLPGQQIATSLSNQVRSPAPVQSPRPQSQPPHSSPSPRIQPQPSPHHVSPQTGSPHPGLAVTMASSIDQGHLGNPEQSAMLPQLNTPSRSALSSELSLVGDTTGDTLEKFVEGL
Albumin, sequence (P02769 whole entry): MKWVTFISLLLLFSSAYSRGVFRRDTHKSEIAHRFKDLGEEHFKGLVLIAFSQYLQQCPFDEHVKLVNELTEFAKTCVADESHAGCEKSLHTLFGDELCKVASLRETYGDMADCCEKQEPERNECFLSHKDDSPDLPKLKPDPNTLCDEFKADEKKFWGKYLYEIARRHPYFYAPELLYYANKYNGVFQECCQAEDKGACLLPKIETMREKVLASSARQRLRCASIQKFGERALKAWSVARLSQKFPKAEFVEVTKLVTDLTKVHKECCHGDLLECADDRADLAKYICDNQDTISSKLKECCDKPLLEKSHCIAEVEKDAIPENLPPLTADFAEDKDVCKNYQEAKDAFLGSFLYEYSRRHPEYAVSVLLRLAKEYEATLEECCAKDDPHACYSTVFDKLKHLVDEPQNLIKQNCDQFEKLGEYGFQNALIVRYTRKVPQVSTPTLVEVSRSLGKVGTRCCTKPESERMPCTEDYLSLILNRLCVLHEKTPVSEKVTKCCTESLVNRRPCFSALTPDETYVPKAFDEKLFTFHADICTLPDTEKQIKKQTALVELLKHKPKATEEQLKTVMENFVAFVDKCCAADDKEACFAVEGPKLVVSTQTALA

For `CCCCCCCCCCCCCNC=C(C(=O)OCC)C(=O)OCC`, the Activity [1] was “inactive”, the Activity [2] was “inactive” and the Activity [3] was “Active”. For the same compound, the inhibition [4] was “Dose-dependent effect”, the Activity [5] was “inactive” and the inhibition [6] was “Active”.
With `CCCCCCCCCCCCCCC=C(C(=O)OCC)C(=O)OCC` the Activity [7] was “Dose-dependent effect”, the inhibition [8] was “Active” and the inhibition [9] was “Active”. For the same compound, the inhibition [10] was “inactive”, the inhibition [11] was “inactive” and the inhibition [12] was “Active”. The inhibition [13] was “inactive”, the Activity [14] was “Dose-dependent effect” and the Activity [3] was “Active”. The inhibition [15] was “inactive”, the inhibition [16] was “inactive” and the inhibition [17] was “inactive”. For the same compound, the Activity [18] was “Active”, the IC50 [19] was 44.9 µM and the inhibition [20] was “inactive”. The inhibition [21] was “Active”, the Activity [22] was “Not Active” and the Activity [5] was “inactive”. The inhibition [6] was 79%, the inhibition [23] was “inactive” and the Activity [24] was 94.4%.
For `CCCCCCCCCCCCCCCC(O)=C(C(=O)OCC)C(=O)OCC`, the Activity [1] was “inactive”, the Activity [2] was “inactive” and the inhibition [25] was “Active”. For the same compound, the inhibition [26] was “Active”, the Activity [5] was “inactive” and the inhibition [6] was “Active”.
